Results from ChEMBL document CHEMBL5034049, “Flavonol-Based Carbon Monoxide Delivery Molecule with Endoplasmic Reticulum, Mitochondria, And Lysosome Localization” (ACS Med Chem Lett, 2022).
pIC50: −log10 of the molar value. The source made the active and inactive calls. No cut-off for these calls is given here.

Experiments:
[1] = Drug uptake in human HFL1 cells at 1 uM after 4 hrs by Hoechst 33258 staining based fluorescence microscopic analysis; assay type: ADME, cell-based; details: hfl1, 4 h
A549 [2] = assay: Cytotoxicity against human A549 cells assessed as reduction in cell viability incubated for 24 hrs under dark condition by MTT assay; assay type: cell-based; details: A549, 24 h
RAW264.7 [3] = assay: Cytotoxicity against mouse RAW264.7 cells assessed as reduction in cell viability incubated for 24 hrs under dark condition by MTT assay; assay type: cell-based; details: RAW264.7, 24 h
A549 [4] = assay: Cytotoxicity against human A549 cells assessed as reduction in cell viability up to 100 uM incubated for 24 hrs under dark condition by MTT assay; assay type: cell-based; details: a549, 24 h
HFL1 [5] = assay: Cytotoxicity against human HFL1 cells assessed as reduction in cell viability up to 100 uM incubated for 24 hrs under dark condition by MTT assay; assay type: cell-based; details: hfl1, 24 h
[6] = Drug uptake in mouse RAW264.7 cells at 5 uM after 4 hrs by Hoechst 33258 staining based fluorescence microscopic analysis; assay type: ADME, cell-based; details: raw264.7, 4 h
[7] = Drug uptake in endoplasmic reticulum of human A549 cells at 25 uM measured after 1 hr by ER-Tracker Red based confocal microscopic analysis; assay type: ADME; details: a549, 1 h
In short: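 A549 cells treated 1 h at 25 μM (vehicle 0.4% DMSO), then counterstained with Hoechst 33342 and ER-Tracker Red. Imaged by confocal microscopy. Overlap given as Pearson's colocalization coefficient, mean ± SEM over 27 cells examined individually across three separate experiments. Line intensity profiles of regions of interest taken over 20 μm.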

[8] = Drug uptake in mitochondria of human A549 cells at 25 uM measured after 1 hr by MitoTracker Deep Red based confocal microscopic analysis; assay type: ADME; details: a549, 1 h
[9] = Drug uptake in lysosome of human A549 cells at 25 uM measured after 1 hr by LysoTracker Red based confocal microscopic analysis; assay type: ADME, subcellular; details: a549, 1 h
RAW264.7 [10] = assay: Antiinflammatory activity against LPS-stimulated mouse RAW264.7 cells assessed as inhibition of TNF-alpha production at 40 nM incubated for 10 hrs under dark conditions followed by LPS stimulation for 1 hr by ELISA; assay type: functional, cell-based; details: time 11.0 hrs
In short: (§1)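 TNF-α suppression in RAW 264.7 macrophages challenged with LPS. Dark and illuminated treatments run as independent experiments. Mean ± SEM from three independent experiments, compared with the LPS positive control and with the matching non-illuminated treatment.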

A549 [11] = assay: Cytotoxicity against human A549 cells assessed as inhibition of cell viability preincubated under visible light-induced CO release condition for 1 hr followed by incubation with drug for 23 hrs by MTT assay; assay type: functional, cell-based
[12] = Drug uptake in human A549 cells assessed as clustering of emission at 1 uM after 1 hr by confocal microscopy; assay type: ADME, cell-based; details: a549, 1 h
In short: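 A549 cells exposed 1 h at 1 μM with a media control. Hoechst nuclear counterstain. Confocal imaging at 63×, compound emission read in the green channel.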

RAW264.7 [13] = assay: Antiinflammatory activity against LPS-stimulated mouse RAW264.7 cells assessed as inhibition of TNF-alpha production incubated for 4 hrs followed by illumination with blue LED array for 1 hr and later incubated for 6 hrs under dark conditions followed by LPS stimulation for 1 hr by ELISA; assay type: functional, cell-based; details: time 12.0 hrs; in short: as §1
[14] = Drug uptake in human A549 cells at 1 uM after 4 hrs by Hoechst 33342 staining based fluorescence microscopic analysis; details: a549, 4 h
HFL1 [15] = assay: Cytotoxicity against human HFL1 cells assessed as reduction in cell viability incubated for 24 hrs under dark condition by MTT assay; assay type: cell-based; details: HFL1, 24 h
RAW264.7 [16] = assay: Cytotoxicity against mouse RAW264.7 cells assessed as reduction in cell viability up to 100 uM incubated for 24 hrs under dark condition by MTT assay; assay type: cell-based; details: raw264.7, 24 h

Row | Structure (SMILES) | pIC50 (A549 [2]) | pIC50 (RAW264.7 [3]) | Activity (A549 [4]) | Activity (HFL1 [5]) | pIC50 (A549 [11]) | Activity (RAW264.7 [13]) | Activity (RAW264.7 [16]) | also measured
1 | CCN(CC)c1ccc(-c2oc3cc4ccccc4cc3c(=O)c2O)cc1 | < 4.00 | 4.17 | Non-Toxic | Non-Toxic | 4.97 | Active |  | Drug uptake [1]: Active; Drug uptake [6]: Active; Drug uptake [7]: Active; Drug uptake [8]: Active; Drug uptake [9]: Active; Activity (RAW264.7 [10]): Active; Drug uptake [12]: Active; Drug uptake [14]: Active
2 | O=c1c(O)c(-c2ccccc2)oc2cc3ccccc3cc12 | 4.10 | 4.32 |  |  | 4.12 | Active |  | pIC50 (HFL1 [15]): 4.19
3 | O=C(Oc1cc2ccccc2cc1C(=O)O)c1ccccc1 |  |  | Non-Toxic | Non-Toxic |  |  | Non-Toxic | 
4 | CCN(CC)c1ccc(C(=O)Oc2cc3ccccc3cc2C(=O)O)cc1 |  |  | Non-Toxic | Non-Toxic |  |  | Non-Toxic | 
5 | O=C(NCC[P+](c1ccccc1)(c1ccccc1)c1ccccc1)c1ccc(-c2oc3cc4ccccc4cc3c(=O)c2O)cc1 | 4.85 |  |  |  | 5.34 |  |  | 
